HTRA1 inhibitor: blocks human HTRA1 serine peptidase; Q92743; recombinant HTRA1, FP-rhodamine activity-based probe, fluorescence polarization; inhibition, % at 5.96 µM; 0.5% of 340,000 active; in the data active = inhibition above about 36%;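 note: 0% = enzyme with DMSO and 100% = wells lacking enzyme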
LEDGF integ inh: blocks HIV-1 LEDGF/p75-dependent DNA integration; TR-FRET IN-LEDGF/p75 DNA integration, Eu/Cy5; 0.64% of 370,000 active; inhibition, % at 3.7 µM;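 active = inhibition above the screen-wide mean plus 3 SD, cut at about 13% in these data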;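 note: signal is the Cy5 over europium emission ratio at 671 and 618 nm; 0% = plate median of compound wells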
TCR-CD3 inh: blocks the human TCR-CD3 interaction; TAMRA-labeled TCR probe fluorescence, biochemical; AID 651800; inhibition, % at 9.4 µM; 0.37% of 360,000 active; in the data active = inhibition above about 19%;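 note: recombinant mutant TCR 2C K166C tagged with TAMRA read by polarization; 0% = receptor in buffer alone and 100% = receptor with positive control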
SIAE primary: blocks human sialic acid acetylesterase; Q9HAT2; SIAE FP-Rh probe binding, fluorescence polarization; inhibition, % at 9.66 µM; 0.69% of 370,000 active;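 active = inhibition above a cutoff: mean of compounds within the control limits plus 3 SD of those, cut at about 17% in these data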;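 note: 0% = plate median of compound wells and 100% = probe without SIAE protein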
ABHD4 inh: inhibitors of mouse ABHD4; purified mABHD4, FP-Rh probe fluorescence polarization; inhibition, % at 8.92 µM; 0.54% of 370,000 active;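 active = inhibition exceeding the mean over every tested compound plus 3 SD, cut at about 30% in these data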;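 note: 0% = plate median of compound wells and 100% = S159A mutant with DMSO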
Target sequence (Q8VD66 whole entry, looked up): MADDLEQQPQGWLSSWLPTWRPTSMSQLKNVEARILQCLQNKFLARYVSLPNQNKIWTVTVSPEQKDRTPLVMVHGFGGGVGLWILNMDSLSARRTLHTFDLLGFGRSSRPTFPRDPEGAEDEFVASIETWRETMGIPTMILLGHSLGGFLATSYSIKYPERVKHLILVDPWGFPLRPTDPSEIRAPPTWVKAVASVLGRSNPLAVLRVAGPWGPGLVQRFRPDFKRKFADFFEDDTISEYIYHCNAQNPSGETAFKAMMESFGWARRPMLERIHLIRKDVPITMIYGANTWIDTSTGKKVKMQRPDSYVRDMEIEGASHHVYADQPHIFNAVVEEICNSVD
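Test system: mABHD4 protein | Buffer or medium: HEPES pH 7.0 buffer, 150 mM NaCl, 0.01% Pluronic F-127 | Probe or stimulus: FP-Rh fluorescent activity-based probe, added after compound pre-incubation | Timing: Pre-incubation 45 min, probe exposure 60 min, at 25 °C | Technique: Fluorescence polarization, excitation 525 nm, emission 598 nm, BODIPY TMR filters | Repeats: Single well per compound (singlicate)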
TDP2 inh: TDP2 (human) inhibition, absorbance primary screen | O95551 | recombinant TDP2, T5PNP hydrolysis, p-nitrophenol absorbance 415 nm | inhibition, % at 12.8 µM | 0.34% of 370,000 active | AID 720702;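 active = inhibition above the mean of all tested compounds plus 3 SD, set per campaign, cut at about 25% in these data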;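 note: 0% = DMSO with enzyme and 100% = buffer with substrate but no TDP2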
Target sequence (O95551 whole entry, looked up): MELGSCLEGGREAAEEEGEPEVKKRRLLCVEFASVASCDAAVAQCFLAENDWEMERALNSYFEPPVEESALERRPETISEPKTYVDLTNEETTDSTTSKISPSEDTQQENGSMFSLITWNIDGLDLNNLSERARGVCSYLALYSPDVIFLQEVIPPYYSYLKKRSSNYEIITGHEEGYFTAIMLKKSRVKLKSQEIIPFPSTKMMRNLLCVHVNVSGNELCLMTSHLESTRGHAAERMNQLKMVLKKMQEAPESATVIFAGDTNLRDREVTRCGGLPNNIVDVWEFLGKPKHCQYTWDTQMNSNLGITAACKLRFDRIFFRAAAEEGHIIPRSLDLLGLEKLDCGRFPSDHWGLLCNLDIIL
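System – recombinant human TDP2 · Quantity – TDP2 enzyme at 120 nM final · Doses – single concentration, 12.8 µM nominal, with 1% DMSO · Incubation – 2 h at 37 °C · Measured by – epi absorbance of p-nitrophenol freed from T5PNP by hydrolysis · Read-out – % inhibition relative to enzyme-containing and enzyme-free wells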
ABHD4 confirm: confirmation of mouse ABHD4 inhibitors. shares compounds with ABHD4 inh. AID 720658. 55% of 1,800 active. purified mABHD4, FP-Rh probe fluorescence polarization. inhibition, % at 8.92 µM;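 active = mean inhibition across replicates above the hit cutoff set in the primary screen, cut at about 30% in these data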;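 note: 0% = wild-type ABHD4 with DMSO and 100% = catalytically dead S159A mutant with DMSO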
The depositor's hits bear a star; x = no result shown. An excerpt weighted towards active compounds, which were near 2.2% of everything screened.

SMILES | HTRA1 inhibitor | LEDGF integ inh | TCR-CD3 inh | SIAE primary | ABHD4 inh | TDP2 inh | ABHD4 confirm
OCCN(CCO)c1cc2c3ccccc3ccc2c2ccccc12 | 2 | 1 | -2 | 0 | 30* | 8 | 16
CCOC(=O)C1=C(C(=O)OCC)C2N(Cc3ccc(C#N)cc3)c3ccccc3[C@@]23C[C@@H](C(=O)OC)N(S(=O)(=O)c2ccc(C)cc2)C3=N1 (some centres not stated) | x | 1 | 0 | -19 | 0 | 7 | x
COc1ccc(CNS(=O)(=O)c2ccccc2Br)c(OC)c1 | x | 2 | -1 | -5 | -1 | -5 | x
CCc1ccc2[nH]c(O)c(N=NC3=NC(=O)CS3)c2c1 | 11 | -3 | 0 | -1 | 31* | -8 | 41*
CCc1ccc(NC2=CC(=O)CC(c3ccco3)C2)cc1 (configuration not stated) | 1 | 9 | -8 | -2 | 37* | -9 | 12
CN1CCc2cccc3c2C1Cc1ccc(O)c(O)c1-3 (configuration not stated) | 36 | 3 | 7 | 6 | 53* | 2 | 1
O=C(Cc1ccc(F)cc1)Nc1cc(S(=O)(=O)N2CCOCC2)ccc1N1CCCCC1 | -2 | 4 | 1 | 1 | -3 | 7 | x
O=C(/C=C1\C(=O)Nc2ccccc21)/C=C1\C(=O)Nc2ccccc21 | 25 | 2 | 6 | 19* | 41* | 8 | 24
CCn1c(NCc2ccc3c(c2)OCO3)nc2ccccc21 | 6 | 0 | -9 | 3 | -3 | -12 | x
Cc1ccc(C(=O)NCCCNC(=O)c2ccco2)cc1C | -1 | 0 | -1 | 1 | -6 | -5 | x
O=C(O)c1cc(N/N=C2/CC(c3ccccc3)Oc3ccccc32)ccc1Cl (configuration not stated) | 4 | 3 | 0 | 7 | 32* | -8 | 72*
COCCN1Cc2cc(C(=O)OC)c3c(c2C1=O)c1ccccc1n3S(=O)(=O)c1ccc(C)cc1 | x | 2 | 3 | -2 | -6 | -11 | x
Cc1cc(C(=O)COC(=O)c2ccc(F)cc2F)c(C)n1C1CC1 | -11 | 4 | 2 | 1 | 5 | -3 | x
CCOC(=O)CC[C@@H]1CC[C@]2(CCCN(Cc3ccc(OC)cc3)C2)O1 | x | 1 | x | 14 | -1 | -5 | x
Cc1ccc(S(=O)(=O)NC2=C(N3CCN(Cc4ccccc4)CC3)C(=O)c3ccccc3C2=O)cc1 | 26 | 3 | 1 | -4 | 28 | 1 | x
Cc1ccc(Nc2nc(NCc3ccco3)c3ccccc3n2)cc1 | -37 | -3 | 4 | 12 | 36* | -18 | 41*
Cc1cc(NC(=O)CSc2nnnn2C)n(-c2ccccc2)n1 | -7 | 0 | 6 | 4 | 56* | -6 | 0
COC(=O)[C@]12C[C@H](CC(=O)NCc3cccc4ccccc34)C(=O)N(Cc3ccc4c(c3)OCO4)C1=C[C@H](C(C)(C)C)O[C@@H]2C | x | -4 | -7 | -8 | -12 | -6 | x
COc1ccc(S(N)(=O)=O)cc1C(=O)OCC(=O)NC(C)(C#N)C1CC1 (configuration not stated) | -4 | 4 | -5 | -5 | -3 | -6 | x
O=C(O)c1cc(-c2c[nH]c3ccccc23)nc2ccc3ccccc3c12 | -10 | 1 | 2 | -3 | 31* | 5 | 16
O=C(NCc1ccccc1)c1sc(=S)n2c1[nH]c(=O)c1ccccc12 | 10 | 0 | 3 | -17 | 32* | 12 | 42*
CCN1CCCCC(NC(=O)c2ccc(F)c(F)c2)C1=O (configuration not stated) | x | 2 | x | 11 | 5 | -10 | x
Oc1ccc(N=Cc2cc(Br)c(N3CCOCC3)o2)cc1 | 15 | 0 | 32* | 4 | 42* | 0 | 6
CN(C)c1ccc(-c2csc(C(O)c3ccc(F)cc3)n2)cc1 (configuration not stated) | x | -1 | -3 | 8 | 12 | 3 | x
Cc1ccc(-c2n[nH]c(=S)n2-c2ccccc2)cc1 | 12 | 0 | -4 | 1 | 8 | 2 | x
SMILES | HTRA1 inhibitor | LEDGF integ inh | TCR-CD3 inh | SIAE primary | ABHD4 inh | TDP2 inh | ABHD4 confirm
O=C(O)c1ccc(NS(=O)(=O)c2ccc3c(c2)C(=O)c2ccccc2C3=O)cc1 | x | 1 | -4 | 5 | 36* | 11 | 58*
O=C(C1=C(O)C(=O)N(CCc2ccccc2)C1c1cccs1)c1ccco1 (configuration not stated) | 1 | -2 | 0 | -3 | 35* | 18 | 31*
Cc1c(C(c2cccc([N+](=O)[O-])c2O)c2c(C)n(C)n(-c3ccccc3)c2=O)c(=O)n(-c2ccccc2)n1C | -2 | 6 | -5 | 11 | -4 | -6 | x
O=C1CC(Nc2ccc(N3CCOCC3)cc2)C(=O)N1c1ccccc1 (configuration not stated) | 14 | x | x | x | x | x | x
COc1cccc(NC(=O)C2=COCCO2)c1 | -5 | -6 | -3 | -1 | 1 | -4 | x
COC(=O)CNC(=O)C1Nc2ccccc2C2C=CCC12 (configuration not stated) | 11 | 3 | -7 | 5 | 20 | 6 | x
C=C1CCC2C(C)(C)CCC[C@]2(C)[C@H]1CC1=C(O)C(=O)C(CO)=CC1=O (some centres not stated) | x | -5 | x | 0 | 39* | -1 | 71*
Cc1nnc(C)n1/N=C/c1c(O)ccc2ccccc12 | 4 | 7 | 4 | -4 | -3 | -9 | x
CC(NCC(O)COCCC12CC3CC(CC(C3)C1)C2)c1ccccc1 (configuration not stated) | -6 | 0 | 3 | -3 | 31* | -3 | 28
O=C(NNC(=O)c1ccccn1)c1cccc([N+](=O)[O-])c1 | -3 | -2 | 2 | 0 | 32* | -8 | 8
COc1ccc2c(c1)C(c1ccc(C)o1)=NNC(c1ccccc1)=N2 | -14 | -5 | -1 | 1 | 3 | 1 | x
CC(=NNc1nc2ccccc2s1)c1ncccn1 | 16 | 3 | -5 | -7 | 35* | 0 | 27
CCN(CC)c1ccc(Nc2nc(-c3cccnc3)cs2)cc1 | 35 | -3 | 0 | 9 | 30* | 3 | 35*
O=C(O)CC/C(=C\c1ccc(N2CCCC2)c([N+](=O)[O-])c1)c1nc2ccccc2s1 | 10 | -8 | -8 | -14 | 46* | -12 | 51*
O=C(N/N=C/c1ccc(O)c(Br)c1)c1cc2c(ccc3ccccc32)o1 | -4 | 2 | -12 | 1 | -3 | -13 | x
O=C(NCCCc1ccccc1)[C@H](CO)NC1(C(=O)NCCc2c[nH]c3ccccc23)CCCCC1 | x | 1 | x | 7 | 2 | -6 | x
O=C(Nc1ccc(C(=O)N2CCN(c3ccc(Cl)cc3)CC2)cc1)C1=CSCCO1 | -3 | -1 | 2 | -6 | -3 | -20 | x
O=C(CNS(=O)(=O)c1cc2ccccc2s1)N1CCN(c2ccccn2)CC1 | x | 0 | x | -9 | 3 | 3 | x

Source: PubChem BioAssay
